Assays:
Parameters in all cases: dose 5 mg/kg, dosed compound name [14C]CS-1036, route oral
Conditions in all cases: in vivo
Small intestine [1] = assay: Drug uptake in albino F344/DuCrlCrlj rat small intestine at 5 mg/kg, po after 1 hr by liquid scintillation counting; type: ADME, organism-based
Thymus [2] = assay: Drug uptake in albino F344/DuCrlCrlj rat thymus assessed as ng equivalent of CS-1036 at 5 mg/kg, po after 336 hrs by liquid scintillation counting; type: ADME, organism-based
Spleen [3] = assay: Drug uptake in albino F344/DuCrlCrlj rat spleen at 5 mg/kg, po after 72 hrs by liquid scintillation counting; type: ADME, organism-based
[4] = Drug uptake in albino F344/DuCrlCrlj rat mandibular gland assessed as ng equivalent of CS-1036 at 5 mg/kg, po after 24 hrs by liquid scintillation counting; type: ADME, organism-based
[5] = Drug uptake in albino F344/DuCrlCrlj rat mandibular gland at 5 mg/kg, po after 24 hrs by liquid scintillation counting; type: ADME, organism-based
[6] = Drug uptake in albino F344/DuCrlCrlj rat eyeball assessed as ng equivalent of CS-1036 at 5 mg/kg, po after 72 hrs by liquid scintillation counting; type: ADME, organism-based
Lung [7] = assay: Drug uptake in albino F344/DuCrlCrlj rat lung assessed as ng equivalent of CS-1036 at 5 mg/kg, po after 1 hr by liquid scintillation counting; type: ADME, organism-based
Liver = assay: Drug uptake in albino F344/DuCrlCrlj rat liver at 5 mg/kg, po after 168 hrs by liquid scintillation counting; type: ADME, organism-based
[8] = Drug uptake in albino F344/DuCrlCrlj rat mandibular gland at 5 mg/kg, po after 4 hrs by liquid scintillation counting; type: ADME, organism-based
Blood [9] = assay: Drug uptake in albino F344/DuCrlCrlj rat blood assessed as ng equivalent of CS-1036 at 5 mg/kg, po after 1 hr by liquid scintillation counting; type: ADME, organism-based
In short: (§1)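 Male F344/DuCrlCrlj rats (159–167 g; n = 3 per time point) received a single oral dose of [14C]CS-1036 at 5 mg/kg. Blood was taken from the abdominal aorta at 1, 4, 8, 24, 72, 168 and 336 h. Radioactivity was counted by LSC with external-standard efficiency correction. Results were converted to ng equivalent of CS-1036/ml using specific activity and sample volume, and reported as mean + S.D.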

Cerebellum = assay: Drug uptake in albino F344/DuCrlCrlj rat cerebellum assessed as ng equivalent of CS-1036 at 5 mg/kg, po after 1 hr by liquid scintillation counting; type: ADME, organism-based
Heart [10] = assay: Drug uptake in albino F344/DuCrlCrlj rat heart assessed as ng equivalent of CS-1036 at 5 mg/kg, po after 24 hrs by liquid scintillation counting; type: ADME, organism-based
[11] = Drug uptake in albino F344/DuCrlCrlj rat epididymis at 5 mg/kg, po after 168 hrs by liquid scintillation counting; type: ADME, organism-based
Heart [12] = assay: Drug uptake in albino F344/DuCrlCrlj rat heart assessed as ng equivalent of CS-1036 at 5 mg/kg, po after 1 hr by liquid scintillation counting; type: ADME, organism-based
Zone of skin [13] = assay: Drug uptake in albino F344/DuCrlCrlj rat skin assessed as ng equivalent of CS-1036 at 5 mg/kg, po after 168 hrs by liquid scintillation counting; type: ADME, organism-based
Spleen [14] = assay: Drug uptake in albino F344/DuCrlCrlj rat spleen assessed as ng equivalent of CS-1036 at 5 mg/kg, po after 336 hrs by liquid scintillation counting; type: ADME, organism-based
[15] = Drug uptake in albino F344/DuCrlCrlj rat bone marrow at 5 mg/kg, po after 336 hrs by liquid scintillation counting; type: ADME, organism-based
Small intestine [16] = assay: Drug uptake in albino F344/DuCrlCrlj rat small intestine assessed as ng equivalent of CS-1036 at 5 mg/kg, po after 4 hrs by liquid scintillation counting; type: ADME, organism-based
[17] = Drug uptake in albino F344/DuCrlCrlj rat bone marrow at 5 mg/kg, po after 8 hrs by liquid scintillation counting; type: ADME, organism-based
[18] = Drug uptake in albino F344/DuCrlCrlj rat mandibular gland assessed as ng equivalent of CS-1036 at 5 mg/kg, po after 8 hrs by liquid scintillation counting; type: ADME, organism-based
Adrenal gland = assay: Drug uptake in albino F344/DuCrlCrlj rat adrenal gland assessed as ng equivalent of CS-1036 at 5 mg/kg, po after 168 hrs by liquid scintillation counting; type: ADME, organism-based
[19] = Drug uptake in albino F344/DuCrlCrlj rat skeletal muscle at 5 mg/kg, po after 8 hrs by liquid scintillation counting; type: ADME, organism-based, Muscle tissue
Stomach [20] = assay: Drug uptake in albino F344/DuCrlCrlj rat stomach assessed as ng equivalent of CS-1036 at 5 mg/kg, po after 24 hrs by liquid scintillation counting; type: ADME, organism-based
Lung [21] = assay: Drug uptake in albino F344/DuCrlCrlj rat lung assessed as ng equivalent of CS-1036 at 5 mg/kg, po after 4 hrs by liquid scintillation counting; type: ADME, organism-based
Kidney [22] = assay: Drug uptake in albino F344/DuCrlCrlj rat kidney at 5 mg/kg, po after 1 hr by liquid scintillation counting; type: ADME, organism-based
Heart [23] = assay: Drug uptake in albino F344/DuCrlCrlj rat heart at 5 mg/kg, po after 336 hrs by liquid scintillation counting; type: ADME, organism-based
Pancreas = assay: Drug uptake in albino F344/DuCrlCrlj rat pancreas at 5 mg/kg, po after 8 hrs by liquid scintillation counting; type: ADME, organism-based
Plasma = assay: Drug uptake in albino F344/DuCrlCrlj rat plasma assessed as ng equivalent of CS-1036 at 5 mg/kg, po after 1 hr by liquid scintillation counting; type: ADME, organism-based
Stomach [24] = assay: Drug uptake in albino F344/DuCrlCrlj rat stomach assessed as ng equivalent of CS-1036 at 5 mg/kg, po after 168 hrs by liquid scintillation counting; type: ADME, organism-based
Zone of skin [25] = assay: Drug uptake in albino F344/DuCrlCrlj rat skin assessed as ng equivalent of CS-1036 at 5 mg/kg, po after 24 hrs by liquid scintillation counting; type: ADME, organism-based
Aorta [26] = assay: Drug uptake in albino F344/DuCrlCrlj rat aorta assessed as ng equivalent of CS-1036 at 5 mg/kg, po after 72 hrs by liquid scintillation counting; type: ADME, organism-based
Aorta [27] = assay: Drug uptake in albino F344/DuCrlCrlj rat aorta at 5 mg/kg, po after 336 hrs by liquid scintillation counting; type: ADME, organism-based
Kidney [28] = assay: Drug uptake in albino F344/DuCrlCrlj rat kidney at 5 mg/kg, po after 168 hrs by liquid scintillation counting; type: ADME, organism-based
Thymus [29] = assay: Drug uptake in albino F344/DuCrlCrlj rat thymus assessed as ng equivalent of CS-1036 at 5 mg/kg, po after 24 hrs by liquid scintillation counting; type: ADME, organism-based
Blood [30] = assay: Drug uptake in albino F344/DuCrlCrlj rat blood at 5 mg/kg, po after 24 hrs by liquid scintillation counting; type: ADME, organism-based; in short: as §1
Blood [31] = assay: Drug uptake in albino F344/DuCrlCrlj rat blood assessed as ng equivalent of CS-1036 at 5 mg/kg, po after 4 hrs by liquid scintillation counting; type: ADME, organism-based; in short: as §1
Lung [32] = assay: Drug uptake in albino F344/DuCrlCrlj rat lung assessed as ng equivalent of CS-1036 at 5 mg/kg, po after 336 hrs by liquid scintillation counting; type: ADME, organism-based

Work on C[C@H]1O[C@@H](O[C@H]2[C@H](O)[C@@H](O)[C@@H](O[14C@H]3[14C@H](O)[14CH2]N[14C@@H]3[14CH2]O)O[C@@H]2CO)[C@H](O)[C@@H](O)[C@@H]1O yielded a Radiolabel recovery (Small intestine [1]) of 52100 ngequiv/g, a Radiolabel recovery (Thymus [2]) of 1.96 ngequiv/g and a Radiolabel recovery (Spleen [3]) of 70.6 ngequiv/g. The Radiolabel recovery [4] was 9 ngequiv/g, the Radiolabel recovery [5] was 118 ngequiv/g and the Radiolabel recovery [6] was 1.72 ngequiv/g. The Radiolabel recovery (Lung [7]) was 3 ngequiv/g, the Radiolabel recovery (Liver) was 14.3 ngequiv/g and the Radiolabel recovery [8] was 51.1 ngequiv/g. It also gave a Radiolabel recovery (Blood [9]) of 9.5 ngequiv/ml, a Radiolabel recovery (Cerebellum) of 0.79 ngequiv/g and a Radiolabel recovery (Heart [10]) of 4.4 ngequiv/g. It also gave a Radiolabel recovery [11] of 18.5 ngequiv/g, a Radiolabel recovery (Heart [12]) of 1.1 ngequiv/g and a Radiolabel recovery (Zone of skin [13]) of 23.9 ngequiv/g. For the same compound, the Radiolabel recovery (Spleen [14]) was 2.83 ngequiv/g, the Radiolabel recovery [15] was 26.2 ngequiv/g and the Radiolabel recovery (Small intestine [16]) was 903 ngequiv/g. The Radiolabel recovery [17] was 75 ngequiv/g, the Radiolabel recovery [18] was 24 ngequiv/g and the Radiolabel recovery (Adrenal gland) was 93 ngequiv/g. For the same compound, the Radiolabel recovery [19] was 32.2 ngequiv/g, the Radiolabel recovery (Stomach [20]) was 16 ngequiv/g and the Radiolabel recovery (Lung [21]) was 10.3 ngequiv/g. It also gave a Radiolabel recovery (Kidney [22]) of 520 ngequiv/g, a Radiolabel recovery (Heart [23]) of 7.28 ngequiv/g and a Radiolabel recovery (Pancreas) of 325 ngequiv/g. It also gave a Radiolabel recovery (Plasma) of 12.7 ngequiv/ml, a Radiolabel recovery (Stomach [24]) of 11.2 ngequiv/g and a Radiolabel recovery (Zone of skin [25]) of 8.2 ngequiv/g. For the same compound, the Radiolabel recovery (Aorta [26]) was 16.1 ngequiv/g, the Radiolabel recovery (Aorta [27]) was 11 ngequiv/g and the Radiolabel recovery (Kidney [28]) was 27 ngequiv/g. For the same compound, the Radiolabel recovery (Thymus [29]) was 5.8 ngequiv/g, the Radiolabel recovery (Blood [30]) was 35.7 ngequiv/ml and the Radiolabel recovery (Blood [31]) was 16.3 ngequiv/ml. For the same compound, the Radiolabel recovery (Lung [32]) was 3.93 ngequiv/g.
